Measurements from publication PMC4180501 (Biochimica et biophysica acta, 2012).
Changes are numbered by the printed parent chain.

Tests used:
GK-WT = target: T1, GK-WT (Homo sapiens, UniProt P35557); assay: DSC thermal denaturation
T1 sequence (P35557 1-465): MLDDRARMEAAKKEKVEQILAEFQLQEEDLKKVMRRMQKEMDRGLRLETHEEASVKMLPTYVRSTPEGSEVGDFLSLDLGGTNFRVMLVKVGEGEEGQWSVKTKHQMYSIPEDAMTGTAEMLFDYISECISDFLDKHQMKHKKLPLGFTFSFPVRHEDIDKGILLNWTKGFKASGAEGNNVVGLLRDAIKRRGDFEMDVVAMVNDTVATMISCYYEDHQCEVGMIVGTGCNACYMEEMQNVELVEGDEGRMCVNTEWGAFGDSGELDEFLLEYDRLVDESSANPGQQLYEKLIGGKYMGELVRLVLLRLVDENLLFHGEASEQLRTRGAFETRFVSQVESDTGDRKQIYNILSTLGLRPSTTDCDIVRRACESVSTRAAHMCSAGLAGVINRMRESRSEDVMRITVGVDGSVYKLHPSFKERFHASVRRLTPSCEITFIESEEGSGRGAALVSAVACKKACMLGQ
Procedure, shortened: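 Wild-type recombinant human GK was run by DSC at 0.3 mg/ml (6 µM) in 5 mM phosphate, 100 mM KCl, pH 7.3, in buffer or 20% glycerol, with glucose up to 300 mM. The scan was 0.25 degree/min against a protein-free reference. Tm was plotted against glucose and fit to a hyperbola for EC50. Unfolding rate constant used k=vCp/(Qt−Q) to derive activation energy.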

GK-W167 (W99R/W257F) = target: T2, GK-W167 (W99R/W257F) (Homo sapiens, UniProt P35557, W257F/W99R); assay: D-glucose binding by tryptophan fluorescence titration; details: W-167, no GKA
T2 sequence (P35557 1-465 W99R/W257F): T1 sequence (P35557 1-465) with W99R, W257F

[1] = GK-WT in 20% glycerol, 300 mM D-glucose
[2] = GK-WT in buffer, 300 mM D-glucose
[3] = GK-WT, 20% glycerol, 7.5 mM D-glucose
[4] = GK-WT, 20% glycerol, 50 mM D-glucose
[5] = GK-WT, 20% glycerol, 100 mM D-glucose
[6] = GK-WT, 20% glycerol, 200 mM D-glucose
[7] = GK-WT, buffer, 7.5 mM D-glucose
[8] = GK-WT, buffer, 100 mM D-glucose
[9] = GK-WT, buffer, 200 mM D-glucose

EC50 (GK-WT; EC50 of glucose dependency of heat capacity (Cp), 20% glycerol, hyperbolic fit): 35000 µM
Cp^m (GK-WT; [1]): 222.2 kJ/mol/°C
ΔH thermal denaturation (GK-WT; [1]): 169 kcal/mol
Tm (GK-WT; GK-WT in 20% glycerol, 300 mM D-glucose, DSC): 56.9 °C
Cp^m (GK-WT; [2]): 130.5 kJ/mol/°C
ΔH thermal denaturation (GK-WT; [2]): 135 kcal/mol
Tm (GK-WT; GK-WT in buffer, 300 mM D-glucose, DSC): 52.2 °C
Cp^m (GK-WT; [3]): 148.1 kJ/mol/°C
Ea thermal denaturation (GK-WT; [3]): 175.3 kcal/mol
Tm (GK-WT; [3]): 52.6 °C
Cp^m (GK-WT; [4]): 186.2 kJ/mol/°C
Ea thermal denaturation (GK-WT; [4]): 190.1 kcal/mol
Tm (GK-WT; [4]): 54.8 °C
Cp^m (GK-WT; [5]): 196.2 kJ/mol/°C
Ea thermal denaturation (GK-WT; [5]): 193.6 kcal/mol
Tm (GK-WT; [5]): 55.5 °C
Cp^m (GK-WT; [6]): 212.5 kJ/mol/°C
Ea thermal denaturation (GK-WT; [6]): 190.1 kcal/mol
Tm (GK-WT; [6]): 56.3 °C
Ea thermal denaturation (GK-WT; GK-WT, 20% glycerol, 300 mM D-glucose): 189.3 kcal/mol
Cp^m (GK-WT; [7]): 63.2 kJ/mol/°C
Ea thermal denaturation (GK-WT; [7]): 120 kcal/mol
Tm (GK-WT; [7]): 48.0 °C
Cp^m (GK-WT; GK-WT, buffer, 25 mM D-glucose): 90.8 kJ/mol/°C
Ea thermal denaturation (GK-WT; GK-WT, buffer, 25 mM D-glucose): 134.4 kcal/mol
Tm (GK-WT; GK-WT, buffer, 25 mM D-glucose): 49.5 °C
Cp^m (GK-WT; GK-WT, buffer, 50 mM D-glucose): 101.7 kJ/mol/°C
Ea thermal denaturation (GK-WT; GK-WT, buffer, 50 mM D-glucose): 137.5 kcal/mol
Tm (GK-WT; GK-WT, buffer, 50 mM D-glucose): 50.0 °C
Cp^m (GK-WT; [8]): 109.6 kJ/mol/°C
Ea thermal denaturation (GK-WT; [8]): 136 kcal/mol
Tm (GK-WT; [8]): 50.9 °C
Cp^m (GK-WT; [9]): 128.4 kJ/mol/°C
Ea thermal denaturation (GK-WT; [9]): 140.3 kcal/mol
Tm (GK-WT; [9]): 52.2 °C
Ea thermal denaturation (GK-WT; GK-WT, buffer, 300 mM D-glucose): 137 kcal/mol
Kd (GK-W167 (W99R/W257F); 20% glycerol): 90 µM
Kd (GK-W167 (W99R/W257F); no glycerol): 380 µM
SMILES: OC[C@H]1OC(O)[C@H](O)[C@@H](O)[C@@H]1O (stereo partly drawn) [D-glucose]
